Laboratory results: ChEMBL document CHEMBL1147105, “In vitro and in vivo activities of PD 0305970 and PD 0326448, new bacterial gyrase/topoisomerase inhibitors with potent antibacterial activities versus multidrug-resistant gram-positive and fastidious organism groups” (2007)
≈ marks a conversion by molar mass, not a printed value.

Key:
[1] = system: Prevotella bivia; assay: Antibacterial activity against Prevotella bivia; format: functional
Procedure, shortened: (§1)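 Anaerobic broth microdilution MIC following CLSI guidelines, in supplemented Brucella broth. Run in an anaerobe chamber under 5% CO2, 5% H2 and 90% N2 at 35°C, and read after 48 h. Reported as MIC range, MIC50 and MIC90.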

[2] = system: Shigella dysenteriae; assay: Antibacterial activity against Shigella dysenteriae; format: functional
[3] = system: Fusobacterium nucleatum; assay: Antibacterial activity against Fusobacterium nucleatum; format: functional; procedure, shortened: as §1
[4] = system: Clostridium perfringens; assay: Antibacterial activity against Clostridium perfringens; format: functional
Procedure, shortened: (§2)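 Broth microdilution MIC per CLSI guidelines, incubated at 35°C. Cation-adjusted Mueller-Hinton broth for nonfastidious organisms and staphylococci. Streptococci tested in the same broth with 3% lysed horse blood. Anaerobes tested in supplemented Brucella broth inside an anaerobe chamber (5% CO2, 5% H2, 90% N2), read after 48 h. Strains were mainly recent clinical isolates with confirmed identity.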

[5] = system: Corynebacterium jeikeium; assay: Antibacterial activity against Corynebacterium jeikeium; format: functional
Procedure, shortened: (§3)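 Broth microdilution MIC following CLSI guidelines, in cation-adjusted Mueller-Hinton broth containing 3% lysed horse blood, incubated at 35°C. Clinical isolates with identity confirmed. Reported as MIC range, MIC50 and MIC90.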

[6] = system: Staphylococcus aureus; assay: Antibacterial activity against oxacillin-resistant Staphylococcus aureus; format: functional; procedure, shortened: as §2
[7] = system: Staphylococcus epidermidis; assay: Antibacterial activity against oxacillin-resistant Staphylococcus epidermidis; format: functional; procedure, shortened: as §2
[8] = system: Klebsiella pneumoniae; assay: Antibacterial activity against Klebsiella pneumoniae; format: functional
Procedure, shortened: (§4)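 Broth microdilution MIC following CLSI guidelines, in cation-adjusted Mueller-Hinton broth, incubated at 35°C. Recent clinical isolates and reference strains, with identity confirmed by automated and standard microbiological methods. Results reported as MIC range, MIC50 and MIC90.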

[9] = system: Fusobacterium sp.; assay: Antibacterial activity against Fusobacterium sp.; format: functional; procedure, shortened: as §1
[10] = system: Bacteroides fragilis; assay: Antibacterial activity against Bacteroides fragilis; format: functional; procedure, shortened: as §1
[11] = system: Streptococcus pyogenes; assay: Antibacterial activity against Streptococcus pyogenes; format: functional
Procedure, shortened: (§5)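 Broth microdilution MIC following CLSI guidelines, in cation-adjusted Mueller-Hinton broth with 3% lysed horse blood. Plates incubated at 35°C. Clinical isolates and reference strains, with identity confirmed by standard microbiological methods.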

[12] = system: Enterobacter cloacae; assay: Antibacterial activity against Enterobacter cloacae; format: functional; procedure, shortened: as §4
[13] = system: Staphylococcus saprophyticus; assay: Antibacterial activity against Staphylococcus saprophyticus; format: functional; procedure, shortened: as §4
[14] = system: Staphylococcus warneri; assay: Antibacterial activity against Staphylococcus warneri; format: functional; procedure, shortened: as §4
[15] = system: Staphylococcus haemolyticus; assay: Antibacterial activity against Staphylococcus haemolyticus; format: functional; procedure, shortened: as §3
[16] = system: Moraxella catarrhalis; assay: Antibacterial activity against beta-lactamase negative Moraxella catarrhalis; format: functional
[17] = system: Enterococcus faecalis; assay: Antibacterial activity against beta-lactamase positive Enterococcus faecalis; format: functional
Procedure, shortened: (§6)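 MIC by CLSI broth microdilution for nonfastidious organisms, in cation-adjusted Mueller-Hinton broth incubated at 35°C.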

[18] = system: Proteus mirabilis; assay: Antibacterial activity against Proteus mirabilis; format: functional; procedure, shortened: as §4
[19] = system: Shigella sonnei; assay: Antibacterial activity against Shigella sonnei; format: functional; procedure, shortened: as §4
[20] = system: Citrobacter koseri; assay: Antibacterial activity against Citrobacter diversus; format: functional; procedure, shortened: as §4
[21] = system: Burkholderia cepacia; assay: Antibacterial activity against Burkholderia cepacia; format: functional; procedure, shortened: as §4
[22] = system: Peptostreptococcus anaerobius; assay: Antibacterial activity against Peptostreptococcus anaerobius; format: functional; procedure, shortened: as §1
[23] = system: Serratia marcescens; assay: Antibacterial activity against Serratia marcescens; format: functional; procedure, shortened: as §4
[24] = system: Salmonella enteritidis; assay: Antibacterial activity against Salmonella enterica serovar Enteritidis; format: functional, Salmonella enterica subsp. enterica serovar Enteritidis; procedure, shortened: as §4
[25] = system: Prevotella buccae; assay: Antibacterial activity against Prevotella buccae; format: functional; conditions: Segatella buccae; procedure, shortened: as §1
[26] = system: Streptococcus pneumoniae; assay: Antibacterial activity against penicillin-intermediate resistant Streptococcus pneumoniae; format: functional; procedure, shortened: as §2
[27] = system: Streptococcus mitis; assay: Antibacterial activity against Streptococcus mitis; format: functional; procedure, shortened: as §5
[28] = system: Proteus vulgaris; assay: Antibacterial activity against Proteus vulgaris; format: functional; procedure, shortened: as §4
[29] = system: Staphylococcus aureus; assay: Antibacterial activity against oxacillin and levofloxacin-resistant Staphylococcus aureus; format: functional; procedure, shortened: as §2
[30] = system: Actinomyces sp.; assay: Antibacterial activity against Actinomyces sp.; format: functional
[31] = system: Cutibacterium acnes; assay: Antibacterial activity against Propionibacterium acnes; format: functional
[32] = system: Acinetobacter sp.; assay: Antibacterial activity against Acinetobacter sp.; format: functional; procedure, shortened: as §4
[33] = system: Escherichia coli; assay: Antibacterial activity against Escherichia coli; format: functional; procedure, shortened: as §4
[34] = system: Morganella morganii; assay: Antibacterial activity against Morganella morganii; format: functional; procedure, shortened: as §4
[35] = system: Enterococcus faecalis; assay: Antibacterial activity against Enterococcus faecalis; format: functional; procedure, shortened: as §2
[36] = system: Haemophilus influenzae; assay: Antibacterial activity against beta-lactamase positive Haemophilus influenzae; format: functional
Procedure, shortened: (§7)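 Broth microdilution MIC following CLSI guidelines, in Haemophilus test medium at 35°C.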

[37] = system: Prevotella sp.; assay: Antibacterial activity against Prevotella sp.; format: functional; procedure, shortened: as §1
[38] = system: Clostridioides difficile; assay: Antibacterial activity against Clostridium difficile; format: functional; procedure, shortened: as §1
[39] = system: Bacteroides ovatus; assay: Antibacterial activity against Bacteroides ovatus; format: functional; procedure, shortened: as §1
[40] = system: Corynebacterium sp.; assay: Antibacterial activity against Corynebacterium sp.; format: functional; procedure, shortened: as §3
[41] = system: Neisseria gonorrhoeae; assay: Antibacterial activity against Neisseria gonorrhoeae; format: functional
Procedure, shortened: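 MIC by broth microdilution in gonococcal broth, incubated at 35°C in 5% CO2. Reported as MIC range, MIC50 and MIC90.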

[42] = system: Enterococcus faecium; assay: Antibacterial activity against VanA-resistant Enterococcus faecium; format: functional; procedure, shortened: as §2
[43] = system: Enterococcus casseliflavus; assay: Antibacterial activity against Enterococcus casseliflavus; format: functional
[44] = system: Enterococcus gallinarum; assay: Antibacterial activity against Enterococcus gallinarum; format: functional
[45] = system: Pseudomonas aeruginosa; assay: Antibacterial activity against Pseudomonas aeruginosa; format: functional; procedure, shortened: as §4
[46] = system: Haemophilus influenzae; assay: Antibacterial activity against beta-lactamase negative Haemophilus influenzae; format: functional; procedure, shortened: as §7
[47] = system: Fusobacterium necrophorum; assay: Antibacterial activity against Fusobacterium necrophorum; format: functional; procedure, shortened: as §1
[48] = system: Staphylococcus aureus; assay: Antibacterial activity against oxacillin-susceptible Staphylococcus aureus; format: functional; procedure, shortened: as §6
[49] = system: Streptococcus salivarius; assay: Antibacterial activity against Streptococcus salivarius; format: functional; procedure, shortened: as §5

## Cc1c(N2CC[C@@H]([C@H](C)N)C2)c(F)cc2c(=O)[nH]c(=O)n(C3CC3)c12
[1]
  MIC50: 0.5 µg/mL (≈ 1.44 µM)
  MIC90: 2 µg/mL (≈ 5.77 µM)
[2]
  MIC50: 2 µg/mL (≈ 5.77 µM)
  MIC90: 4 µg/mL (≈ 11.5 µM)
[3]
  MIC: 0.125 µg/mL (≈ 0.361 µM)
[4]
  MIC50: 2 µg/mL (≈ 5.77 µM)
  MIC90: 8 µg/mL (≈ 23.1 µM)
[5]
  MIC50: 0.5 µg/mL (≈ 1.44 µM)
  MIC90: 1 µg/mL (≈ 2.89 µM)
[6]
  MIC50: 0.25 µg/mL (≈ 0.722 µM)
  MIC90: 0.5 µg/mL (≈ 1.44 µM)
[7]
  MIC50: 0.25 µg/mL (≈ 0.722 µM)
  MIC90: 0.25 µg/mL (≈ 0.722 µM)
[8]
  MIC50: 4 µg/mL (≈ 11.5 µM)
  MIC90: 16 µg/mL (≈ 46.2 µM)
[9]
  MIC: 0.125 µg/mL (≈ 0.361 µM)
[10]
  MIC50: 8 µg/mL (≈ 23.1 µM)
  MIC90: 16 µg/mL (≈ 46.2 µM)
[11]
  MIC50: 0.03 µg/mL (≈ 0.0866 µM)
  MIC90: 0.03 µg/mL (≈ 0.0866 µM)
[12]
  MIC50: 2 µg/mL (≈ 5.77 µM)
  MIC90: 16 µg/mL (≈ 46.2 µM)
[13]
  MIC50: 0.125 µg/mL (≈ 0.361 µM)
  MIC90: 0.5 µg/mL (≈ 1.44 µM)
[14]
  MIC: 0.125 µg/mL (≈ 0.361 µM)
[15]
  MIC50: 0.25 µg/mL (≈ 0.722 µM)
  MIC90: 1 µg/mL (≈ 2.89 µM)
[16]
  MIC50: 0.5 µg/mL (≈ 1.44 µM)
  MIC90: 1 µg/mL (≈ 2.89 µM)
[17]
  MIC: 0.06 µg/mL (≈ 0.173 µM)
[18]
  MIC50: 2 µg/mL (≈ 5.77 µM)
  MIC90: 8 µg/mL (≈ 23.1 µM)
[19]
  MIC50: 2 µg/mL (≈ 5.77 µM)
  MIC90: 4 µg/mL (≈ 11.5 µM)
[20]
  MIC50: 2 µg/mL (≈ 5.77 µM)
  MIC90: 8 µg/mL (≈ 23.1 µM)
[21]
  MIC50: 32 µg/mL (≈ 92.4 µM)
  MIC90: > 64 µg/mL
[22]
  MIC: 0.06 µg/mL (≈ 0.173 µM)
[23]
  MIC50: 4 µg/mL (≈ 11.5 µM)
  MIC90: 32 µg/mL (≈ 92.4 µM)
[24]
  MIC50: 2 µg/mL (≈ 5.77 µM)
  MIC90: 4 µg/mL (≈ 11.5 µM)
[25]
  MIC50: 0.5 µg/mL (≈ 1.44 µM)
  MIC90: 2 µg/mL (≈ 5.77 µM)
[26]
  MIC50: 0.06 µg/mL (≈ 0.173 µM)
  MIC90: 0.125 µg/mL (≈ 0.361 µM)
[27]
  MIC50: 0.03 µg/mL (≈ 0.0866 µM)
  MIC90: 0.06 µg/mL (≈ 0.173 µM)
[28]
  MIC: 2 µg/mL (≈ 5.77 µM)
[29]
  MIC50: 1 µg/mL (≈ 2.89 µM)
  MIC90: 4 µg/mL (≈ 11.5 µM)
[30]
  MIC: 1 µg/mL (≈ 2.89 µM)
[31]
  MIC50: 4 µg/mL (≈ 11.5 µM)
  MIC90: 8 µg/mL (≈ 23.1 µM)
[32]
  MIC50: 4 µg/mL (≈ 11.5 µM)
  MIC90: 64 µg/mL (≈ 185 µM)
[33]
  MIC50: 2 µg/mL (≈ 5.77 µM)
  MIC90: 8 µg/mL (≈ 23.1 µM)
[34]
  MIC50: 2 µg/mL (≈ 5.77 µM)
  MIC90: 32 µg/mL (≈ 92.4 µM)
[35]
  MIC50: 0.25 µg/mL (≈ 0.722 µM)
  MIC90: 0.5 µg/mL (≈ 1.44 µM)
[36]
  MIC50: 0.5 µg/mL (≈ 1.44 µM)
  MIC90: 1 µg/mL (≈ 2.89 µM)
[37]
  MIC50: 0.5 µg/mL (≈ 1.44 µM)
  MIC90: 2 µg/mL (≈ 5.77 µM)
[38]
  MIC50: 2 µg/mL (≈ 5.77 µM)
  MIC90: 8 µg/mL (≈ 23.1 µM)
[39]
  MIC50: 16 µg/mL (≈ 46.2 µM)
  MIC90: 32 µg/mL (≈ 92.4 µM)
[40]
  MIC50: 0.5 µg/mL (≈ 1.44 µM)
  MIC90: 1 µg/mL (≈ 2.89 µM)
[41]
  MIC50: 0.5 µg/mL (≈ 1.44 µM)
  MIC90: 1 µg/mL (≈ 2.89 µM)
[42]
  MIC50: 1 µg/mL (≈ 2.89 µM)
  MIC90: 2 µg/mL (≈ 5.77 µM)
[43]
  MIC50: 0.25 µg/mL (≈ 0.722 µM)
  MIC90: 0.25 µg/mL (≈ 0.722 µM)
[44]
  MIC50: 0.25 µg/mL (≈ 0.722 µM)
  MIC90: 0.5 µg/mL (≈ 1.44 µM)
[45]
  MIC50: 8 µg/mL (≈ 23.1 µM)
  MIC90: > 64 µg/mL
[46]
  MIC50: 0.25 µg/mL (≈ 0.722 µM)
  MIC90: 0.5 µg/mL (≈ 1.44 µM)
[47]
  MIC: 0.125 µg/mL (≈ 0.361 µM)
[48]
  MIC50: 0.25 µg/mL (≈ 0.722 µM)
  MIC90: 0.25 µg/mL (≈ 0.722 µM)
[49]
  MIC50: 0.03 µg/mL (≈ 0.0866 µM)
  MIC90: 0.06 µg/mL (≈ 0.173 µM)
